{
  "source": "ChEMBL document CHEMBL1287697",
  "about": "“Receptor agonists of macrophage migration inhibitory factor” (Bioorg Med Chem Lett, 2010)",
  "key": {"[1]": {"target": "T1, MIF/CD74 (Macrophage migration inhibitory factor and HLA-DR antigens-associated invariant chain) (Homo sapiens, UniProt P14174+P04233)", "T1 sequence (P14174 whole entry)": "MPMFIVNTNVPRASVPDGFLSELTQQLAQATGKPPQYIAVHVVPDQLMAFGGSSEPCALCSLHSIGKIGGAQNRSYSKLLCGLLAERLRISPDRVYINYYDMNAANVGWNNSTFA", "T1 sequence (P04233 whole entry)": "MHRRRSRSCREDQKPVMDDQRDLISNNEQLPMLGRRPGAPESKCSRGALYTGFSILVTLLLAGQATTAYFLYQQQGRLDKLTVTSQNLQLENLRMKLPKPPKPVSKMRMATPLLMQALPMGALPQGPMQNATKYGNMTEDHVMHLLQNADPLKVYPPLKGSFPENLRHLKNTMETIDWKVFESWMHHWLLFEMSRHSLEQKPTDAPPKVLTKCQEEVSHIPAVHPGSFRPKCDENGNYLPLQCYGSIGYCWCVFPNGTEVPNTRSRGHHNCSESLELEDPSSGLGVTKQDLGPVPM", "assay": "(§1) Inhibition of human biotinylated MIF/CD74 interaction", "assay_type": "protein assay"}, "[2]": {"target": "T2, MIF/CD74 (Macrophage migration inhibitory factor and HLA-DR antigens-associated invariant chain) (Homo sapiens, UniProt P04233+P14174)", "T2 sequence (P14174 whole entry)": "T1 sequence (P14174 whole entry)", "T2 sequence (P04233 whole entry)": "T1 sequence (P04233 whole entry)", "assay": "as §1", "assay_type": "protein assay"}, "[3]": {"target": "T3, Macrophage migration inhibitory factor (Homo sapiens) (UniProt P14174)", "T3 sequence (whole entry)": "T1 sequence (P14174 whole entry)", "assay": "Agonist activity at human MIF tautomerase using 4-hydroxyphenylpyruvate as substrate at 100 uM", "assay_type": "functional"}, "[4]": {"target": "T4, MIF/CD74 (Macrophage migration inhibitory factor and HLA-DR antigens-associated invariant chain) (Homo sapiens) (UniProt P14174+P04233)", "assay": "Binding affinity to human biotinylated MIF/CD74 at 150 nM", "assay_type": "protein assay"}, "[5]": {"target": "T4, MIF/CD74 (Macrophage migration inhibitory factor and HLA-DR antigens-associated invariant chain) (Homo sapiens)", "assay": "Activation of human biotinylated MIF/CD74", "assay_type": "protein assay"}, "[6]": {"target": "T3, Macrophage migration inhibitory factor (Homo sapiens)", "assay": "Induction of MIF-dependent ERK1/2 phosphorylation in human fibroblast after 30 mins by Western blotting"}, "[7]": {"target": "T5, Macrophage migration inhibitory factor (Homo sapiens, UniProt P14174)", "T5 sequence (P14174 whole entry)": "T1 sequence (P14174 whole entry)", "assay": "(§2) Inhibition of human MIF tautomerase activity using 4-hydroxyphenylpyruvate as substrate", "procedure,_shortened": "(§3)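 Recombinant human MIF tautomerase activity with 4-hydroxyphenylpyruvate as substrate. Compounds were tested between 1 nM and 1 mM. Where inhibition plateaued below 50%, the maximum percent inhibition was reported.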"}, "[8]": {"target": "T3, Macrophage migration inhibitory factor (Homo sapiens)", "assay": "Inhibition of MIF-dependent ERK1/2 phosphorylation in human fibroblast after 30 mins by Western blotting", "procedure,_shortened": "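MIF-dependent ERK1/2 phosphorylation was measured in human fibroblasts. Phospho-ERK1/2 and total ERK1/2 were detected by western blot. The phospho/total ratio was determined by densitometry across three separate experiments.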"}, "[9]": {"target": "T4, MIF/CD74 (Macrophage migration inhibitory factor and HLA-DR antigens-associated invariant chain) (Homo sapiens)", "assay": "as §1", "assay_type": "protein assay"}, "[10]": {"target": "T4, MIF/CD74 (Macrophage migration inhibitory factor and HLA-DR antigens-associated invariant chain) (Homo sapiens)", "assay": "Binding affinity to human biotinylated MIF/CD74 at 500 nM", "assay_type": "protein assay"}, "[11]": {"target": "T3, Macrophage migration inhibitory factor (Homo sapiens)", "assay": "as §2", "procedure,_shortened": "as §3"}, "[12]": {"target": "T4, MIF/CD74 (Macrophage migration inhibitory factor and HLA-DR antigens-associated invariant chain) (Homo sapiens)", "assay": "Binding affinity to human biotinylated MIF/CD74 at 100 nM", "assay_type": "protein assay"}},
  "note": "Active and inactive are the calls of the source. No cut-off for these calls is given here.",
  "data": [
    {"molecule": "COc1cccc(Cc2cn(-c3ccc(O)cc3)nn2)c1OC", "values": [
      {"measurement": "IC50", "setting": "[1]", "result": "Not Active"}
    ]},
    {"molecule": "Oc1ccc(-n2cc(Cc3ccccc3)nn2)cc1", "values": [
      {"measurement": "IC50", "setting": "[2]", "result": 3.5, "unit": "µM"}
    ]},
    {"molecule": "COc1cccc(Cn2cc(-c3ccc(O)cc3)nn2)c1", "values": [
      {"measurement": "IC50", "setting": "[2]", "result": 50, "unit": "µM"}
    ]},
    {"molecule": "Oc1ccc(-n2cc(-c3cncc4ccccc34)nn2)cc1", "values": [
      {"measurement": "Activity", "setting": "[3]", "result": "Active"},
      {"measurement": "Activity", "setting": "[4]", "result": 100, "unit": "%"},
      {"measurement": "Activity", "setting": "[5]", "result": 39, "unit": "%"},
      {"measurement": "Activity", "setting": "[6]", "result": "Active"}
    ]},
    {"molecule": "Oc1ccc(-n2cc(Cc3cccc(O)c3)nn2)cc1", "values": [
      {"measurement": "IC50", "setting": "[1]", "result": "Not Active"},
      {"measurement": "IC50", "setting": "[7]", "result": "Not Active"}
    ]},
    {"molecule": "COc1cccc(Cn2cc(-c3ccc(O)cc3)nn2)c1OC", "values": [
      {"measurement": "inhibition", "setting": "[8]", "result": "Active"},
      {"measurement": "IC50", "setting": "[2]", "result": 0.9, "unit": "µM"},
      {"measurement": "IC50", "setting": "[7]; read-out: IC50", "result": 0.75, "unit": "µM"}
    ]},
    {"molecule": "O=C(O)c1cccc(Cn2cc(-c3ccc(O)cc3)nn2)c1", "values": [
      {"measurement": "IC50", "setting": "[1]", "result": "Not Active"}
    ]},
    {"molecule": "Oc1ccc(-c2cn(-c3cncc4ccccc34)nn2)cc1", "values": [
      {"measurement": "Imax", "setting": "[9]", "result": 12, "unit": "%"}
    ]},
    {"molecule": "Cc1cccc(Cn2cc(-c3ccc(O)cc3)nn2)c1", "values": [
      {"measurement": "IC50", "setting": "[1]", "result": "Not Active"}
    ]},
    {"molecule": "Oc1ccc(-c2cn(-c3cccc4ccccc34)nn2)cc1", "values": [
      {"measurement": "Imax", "setting": "[9]", "result": 23, "unit": "%"}
    ]},
    {"molecule": "Oc1ccc(-c2cn(Cc3ccccn3)nn2)cc1", "values": [
      {"measurement": "Imax", "setting": "[9]", "result": 30, "unit": "%"}
    ]},
    {"molecule": "Oc1ccc(-c2cn(Cc3ccccc3)nn2)cc1", "values": [
      {"measurement": "IC50", "setting": "[1]", "result": "Not Active"}
    ]},
    {"molecule": "COC(=O)c1cccc(Cn2cc(-c3ccc(O)cc3)nn2)c1", "values": [
      {"measurement": "IC50", "setting": "[2]", "result": 1.2, "unit": "µM"},
      {"measurement": "IC50", "setting": "[7]; read-out: IC50", "result": 2.5, "unit": "µM"}
    ]},
    {"molecule": "Cc1ccccc1Cn1cc(-c2ccc(O)cc2)nn1", "values": [
      {"measurement": "IC50", "setting": "[1]", "result": "Not Active"}
    ]},
    {"molecule": "COc1ccccc1Cn1cc(-c2ccc(O)cc2)nn1", "values": [
      {"measurement": "Activity", "setting": "[10]", "result": 40, "unit": "%"},
      {"measurement": "Activity", "setting": "[3]", "result": "Active"},
      {"measurement": "Activity", "setting": "[5]", "result": 31, "unit": "%"},
      {"measurement": "Activity", "setting": "[6]", "result": "Active"}
    ]},
    {"molecule": "COc1ccccc1Cc1cn(-c2ccc(O)cc2)nn1", "values": [
      {"measurement": "Imax", "setting": "[9]", "result": 14, "unit": "%"},
      {"measurement": "Imax", "setting": "[11]", "result": 35, "unit": "%"}
    ]},
    {"molecule": "COc1ccc(Cc2cn(-c3ccc(O)cc3)nn2)cc1OC", "values": [
      {"measurement": "Imax", "setting": "[9]", "result": 22, "unit": "%"}
    ]},
    {"molecule": "Cc1cccc(Cc2cn(-c3ccc(O)cc3)nn2)c1", "values": [
      {"measurement": "Imax", "setting": "[9]", "result": 30, "unit": "%"}
    ]},
    {"molecule": "COc1ccc(Cn2cc(-c3ccc(O)cc3)nn2)cc1", "values": [
      {"measurement": "IC50", "setting": "[1]", "result": "Not Active"}
    ]},
    {"molecule": "COc1cccc(Cc2cn(-c3ccc(O)cc3)nn2)c1", "values": [
      {"measurement": "Imax", "setting": "[9]", "result": 8, "unit": "%"},
      {"measurement": "Imax", "setting": "[11]", "result": 40, "unit": "%"}
    ]},
    {"molecule": "Oc1ccc(-c2cn(Cc3cccnc3)nn2)cc1", "values": [
      {"measurement": "Imax", "setting": "[9]", "result": 20, "unit": "%"}
    ]},
    {"molecule": "Oc1ccc(-n2cc(Cc3ccccc3O)nn2)cc1", "values": [
      {"measurement": "Imax", "setting": "[9]", "result": 9, "unit": "%"},
      {"measurement": "IC50", "setting": "[7]; read-out: IC50", "result": 1000, "unit": "µM"}
    ]},
    {"molecule": "Oc1ccc(-c2cn(-c3cccnc3)nn2)cc1", "values": [
      {"measurement": "Imax", "setting": "[9]", "result": 16, "unit": "%"}
    ]},
    {"molecule": "Oc1ccc(Cc2cn(-c3ccc(O)cc3)nn2)cc1", "values": [
      {"measurement": "Imax", "setting": "[9]", "result": 23, "unit": "%"},
      {"measurement": "IC50", "setting": "[7]; read-out: IC50", "result": 690, "unit": "µM"}
    ]},
    {"molecule": "Oc1ccc(-n2cc(-c3cccc4ccccc34)nn2)cc1", "values": [
      {"measurement": "IC50", "setting": "[1]", "result": "Not Active"}
    ]},
    {"molecule": "Oc1ccc(-n2cc(-c3cccnc3)nn2)cc1", "values": [
      {"measurement": "Activity", "setting": "[3]", "result": "Active"},
      {"measurement": "Activity", "setting": "[5]", "result": 23, "unit": "%"},
      {"measurement": "Activity", "setting": "[12]", "result": 100, "unit": "%"},
      {"measurement": "Activity", "setting": "[6]", "result": "Active"}
    ]},
    {"molecule": "COc1ccc(Cc2cn(-c3ccc(O)cc3)nn2)cc1", "values": [
      {"measurement": "Imax", "setting": "[9]", "result": 36, "unit": "%"}
    ]}
  ]
}
